Active and inactive are the calls of the source. The rule behind the calls is not given here.
Tests used:
[1] = Oral bioavailability in Beagle dog at 10 mg/kg; assay type: ADME, organism-based, Canis lupus familiaris; settings: in vivo
Summary of the method: (§1)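 Beagle dog single-dose PK at 1 mg/kg iv and 10 mg/kg po, dosed as a solution in 12.5% captisol in water. Plasma clearance, Vss, iv T1/2, AUC and F were reported.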

[2] = system: Fusion glycoprotein F0 (Human respiratory syncytial virus A (strain A2)), P03420 [D489A]; test: Inhibition of Human respiratory syncytial virus Fusion protein D489A mutant expressed in Hep2 cells as reduction in virus induced cytopathic effect by CCK-8 assay; assay type: cell-based
Summary of the method: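 HEp-2 cells were seeded at 6000/well and infected with plaque-purified RSV carrying the F-protein mutation (D486N or D489A) at MOI 0.04, with serially diluted compound. Viability was read by CCK-8 absorbance at 450 nm/650 nm, and EC50/EC90 were derived from protection against virus-induced cytopathic effect.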

[3] = Volume of distribution at steady state in cynomolgus monkey at 2 mg/kg, iv or 10 mg/kg, po; assay type: ADME, organism-based, Macaca fascicularis; settings: in vivo, read-out: Vdss
Summary of the method: (§2)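 Cynomolgus monkeys got single doses of 2 mg/kg iv and 10 mg/kg po as a solution in 12.5% captisol in water. Plasma CL, Vss, iv T1/2, AUC and oral F were derived.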

[4] = Tmax in CD-1 mouse plasma at 10 mg/kg/day, po administered via gavage and measured up to 24 hrs by LC/MS/MS analysis; assay type: ADME, organism-based
[5] = Antiviral activity against Human respiratory syncytial virus A strain Long infected in BALB/c mouse assessed as log reduction in virus titer in lung at 12.5 mg/kg, po BID administered up to 8 hrs for 4 days relative to control; assay type: functional
Summary of the method: (§3)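 Six-week-old female BALB/c mice, housed specific-pathogen-free, were anesthetized intraperitoneally with ketamine/xylazine and given RSV Long strain intranasally (5×10^5 PFU in 100 µL). Oral dosing was twice daily (0 h and 8 h) for 4 days, 12 mice per group. Mice were then euthanized with CO₂ and lungs harvested for viral titer, compared with vehicle.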

[6] = system: Human parainfluenza virus 2; test: Antiviral activity against Human parainfluenza virus 2 infected in human Hep2 cells assessed as reduction in virus induced cytopathic effect after 5 days by CCK-8 assay; assay type: functional, organism-based; settings: Human orthorubulavirus 2
[7] = Half-life in cynomolgus monkey at 2 mg/kg, iv; assay type: ADME, organism-based, Macaca fascicularis; settings: in vivo; summary of the method: as §2
[8] = Tmax in CD-1 mouse lung at 10 mg/kg/day, po administered via gavage and measured up to 24 hrs by LC/MS/MS analysis; assay type: ADME, organism-based
[9] = AUC (0 to 24 hrs) in Sprague-Dawley rat at 10 mg/kg, po; assay type: ADME, organism-based; set-up: dose 10 mg/kg, time < 24 hr, route oral; settings: in vivo
[10] = Cmax in CD-1 mouse plasma at 10 mg/kg/day, po administered via gavage and measured up to 24 hrs by LC/MS/MS analysis; assay type: ADME, organism-based; set-up: dose 10 mg/kg/day, route oral
Human orthopneumovirus = test: Antiviral activity against Human respiratory syncytial virus B18537 infected in human Hep2 cells assessed as reduction in virus induced cytopathic effect in presence of 10% FBS after 5 days by CCK-8 assay; assay type: functional, organism-based; settings: subgroup B / strain 18537, HEp-2, 120 h
Summary of the method: (§4)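 HEp-2 cells seeded at 6000/well and infected the next day at MOI 0.02, a dose that gives about 90% CPE by day 5. Serial compound dilutions were present throughout, in standard medium with 10% FBS. Viability was read by CCK-8 at day 5, and EC50 is the concentration that cuts CPE by 50%.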

[11] = Volume of distribution at steady state in Wistar-Han rat at 2 mg/kg, iv or 10 mg/kg, po administered as single dose via gavage and measured up to 24 hrs by LC/MS/MS analysis; assay type: ADME, organism-based; settings: in vivo, read-out: Vdss
Summary of the method: (§5)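 Male Wistar-Han rats, single dose, 2 mg/kg iv and 10 mg/kg po, run by standard procedures.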

[12] = Clearance in Beagle dog at 1 mg/kg, iv or 10 mg/kg, po; assay type: ADME, organism-based, Canis lupus familiaris; settings: in vivo; summary of the method: as §1
[13] = Antiviral activity against Human respiratory syncytial virus A 1177 clinical isolates infected in human Hep2 cells assessed as reduction in virus induced cytopathic effect in presence of 10% FBS after 5 days by CCK-8 assay; assay type: functional, cell-based; settings: human respiratory syncytial virus, 1177, HEp-2, 120 h; summary of the method: as §4
[14] = Half-life in CD-1 mouse plasma at 10 mg/kg/day, po administered via gavage and measured up to 24 hrs by LC/MS/MS analysis; assay type: ADME, organism-based
[15] = AUC (0 to 24 hrs) in Wistar-Han rat at 10 mg/kg, po administered as single dose via gavage and measured up to 24 hrs by LC/MS/MS analysis; assay type: ADME, organism-based; set-up: dose 10 mg/kg, time < 24 hr, route oral; settings: in vivo
Summary of the method: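 Single-dose PK in male Wistar-Han rats at 2 mg/kg iv or 10 mg/kg po, as a solution in 5% DMSO, 40% PEG400 and 55% 0.9% sodium chloride.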

[16] = Antiviral activity against Human respiratory syncytial virus A strain Long infected in BALB/c mouse assessed as log reduction in virus titer in lung at 50 mg/kg, po BID administered up to 8 hrs for 4 days relative to control; assay type: functional; summary of the method: as §3
[17] = Volume of distribution at steady state in Sprague-Dawley rat at 2 mg/kg, iv or 10 mg/kg, po; assay type: ADME, organism-based; settings: in vivo, read-out: Vdss
Summary of the method: (§6)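 Rat single-dose PK: 2 mg/kg iv and 10 mg/kg po. Compound was given as a solution in 5% DMSO/40% PEG400/55% of 0.9% saline. Plasma CL, Vss, iv half-life, AUC and oral bioavailability were reported.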

Human respirovirus 3 = test: Antiviral activity against Human parainfluenza virus 3 infected in human Hep2 cells assessed as reduction in virus induced cytopathic effect after 5 days by CCK-8 assay; assay type: functional, organism-based
Influenza A virus = test: Antiviral activity against Influenza A virus H1N1 infected in human Hep2 cells assessed as reduction in virus induced cytopathic effect after 5 days by CCK-8 assay; assay type: functional; settings: H1N1, HEp-2, 120 h
[18] = Antiviral activity against Human respiratory syncytial virus A strain Long infected in human Hep2 cells assessed as reduction in virus induced cytopathic effect in presence of 40% FBS after 5 days by CCK-8 assay; assay type: functional, cell-based; settings: HEp-2, 120 h
Summary of the method: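 RSV Long CPE assay with 40% FBS in place of the standard 10%. HEp-2 cells at 6000/well were infected next day at MOI 0.02 and kept 5 days with serially diluted compound. CCK-8 viability gave the 50% effective concentration.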

[19] = Clearance in cynomolgus monkey at 2 mg/kg, iv or 10 mg/kg, po; assay type: ADME, organism-based, Macaca fascicularis; settings: in vivo; summary of the method: as §2
[20] = Plasma clearance in Wistar-Han rat at 2 mg/kg, iv or 10 mg/kg, po administered as single dose via gavage and measured up to 24 hrs by LC/MS/MS analysis; assay type: ADME, organism-based; summary of the method: as §5
[21] = Clearance in CD-1 mouse at 5 mg/kg, iv or 50 mg/kg, po; assay type: ADME, organism-based; settings: in vivo
Summary of the method: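 Single-dose PK in CD-1 mice: 5 mg/kg iv, 50 mg/kg po. Dosed as a solution in 5% DMSO, 40% PEG400, 55% of 0.9% NaCl. Plasma CL, Vss, iv T1/2, AUC and F were derived.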

[22] = Oral bioavailability in Sprague-Dawley rat at 10 mg/kg; assay type: ADME, organism-based; settings: in vivo; summary of the method: as §6

Cc1ccc2nc(N3CCS(=O)(=O)c4ccccc4C3)nc(NCC3(N)COC3)c2c1 [ZIRESOVIR] gave a bioavailability [1] of 26%, an EC90 [2] of 10000 nM and a Vd [3] of 1.9 L/kg. The Tmax [4] was 0.25 h, the FC [5] was over 1 and the Activity [6] was “inactive”. The half-life [7] was 1 h, the Tmax [8] was 1 h and the AUC(0-t) at 24 h [9] was 906 ng·h/mL. It also gave a Cmax [10] of 5090 ng/mL, an EC50 (Human orthopneumovirus) of 2 nM and an EC90 (Human orthopneumovirus) of 3 nM. It also gave a Vd [11] of 3.9 L/kg, a clearance [12] of 36 mL/min/kg and an EC50 [13] of 4 nM. It also gave an EC90 [13] of 7 nM, a half-life [14] of 1.02 h and an AUC(0-t) at 24 h [15] of 906 ng·h/mL. For the same compound, the FC [16] was 1.9, the Vd [17] was 3.9 L/kg and the Activity (Human respirovirus 3) was “inactive”. It also gave an EC90 (Influenza A virus) of over 100000 nM, an EC50 [18] of 3 nM and an EC90 [18] of 8 nM. The clearance [19] was 26 mL/min/kg, the clearance [20] was 58 mL/min/kg and the clearance [21] was 277 mL/min/kg. It also gave a bioavailability [22] of 32%.

From ChEMBL document CHEMBL4364260, “Discovery of Ziresovir as a Potent, Selective, and Orally Bioavailable Respiratory Syncytial Virus Fusion Protein Inhibitor” (J Med Chem, 2019)
